Measured values published in ChEMBL document CHEMBL4138318, “Discovery of 5-Cyano-6-phenylpyrimidin Derivatives Containing an Acylurea Moiety as Orally Bioavailable Reversal Agents against P-Glycoprotein-Mediated Mutidrug Resistance” (J Med Chem, 2018).
Active and inactive are the calls of the source. No cut-off for these calls is given here.

How the values were obtained:
[1] = target: T1, ATP-dependent translocase ABCB1 (Homo sapiens, UniProt P08183); experiment: Inhibition of ABCB1 in human SW620/AD300 cells assessed as potentiation of paclitaxel-induced cytotoxicity by measuring fold reduction in paclitaxel IC50 at 1 uM after 72 hrs by MTT assay; type: cell-based
Method in brief: (§1)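 SW620/AD300 cells (~5×10^3/well) treated with graded paclitaxel with or without modulator (2 µM, or 0.5-2 µM in dose series; 0.1% DMSO solvent control) for 72 h; MTT (5 mg/mL stock) added 4 h, absorbance 490 nm. IC50 as mean ± SD of three independent runs; reversal fold = paclitaxel IC50 without/with modulator.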

[2] = tested on: SW-620; experiment: Inhibition of [3H]-paclitaxel efflux in human SW620 cells up to 4 uM preincubated for 4 hrs followed by [3H]-paclitaxel addition for 2 hrs measured after 120 mins by liquid scintillation counting method; type: functional, cell-based
Method in brief: (§2)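 After 2 h loading with 0.1 µM [3H]-paclitaxel (following 4 h compound pre-exposure), SW620 or SW620/AD300 cells moved to label-free medium for a 2 h efflux phase; samples taken at 0, 30, 60 and 120 min and radioactivity counted by liquid scintillation. Three independent assays, mean ± SD.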

[3] = tested on: SW-620; experiment: Inhibition of rhodamine 123 efflux in human SW620 cells up to 4 uM preincubated for 4 hrs followed by 30 mins incubation in Rho-123 containing medium and subsequent incubation in Rho-123 free medium up to 120 mins by flow cytometry; type: functional, cell-based
Method in brief: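 Cells loaded with rhodamine 123 as in the accumulation assay (4 h compound pre-exposure, 1 µg/mL dye 30 min, 37℃), then kept in dye-free medium with or without reversal agent for 30, 60, 90 or 120 min at 37℃; intracellular fluorescence read by flow cytometry at 488/530 nm. Three independent experiments.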

[4] = tested on: SW620/AD300; experiment: Antitumor activity against ABCB1 overexpressing human SW620/AD300 cells xenografted in BALB/c nude mouse assessed as reduction in tumor volume at 20 mg/kg/day, po cotreated with 5 mg/kg, ip paclitaxel measured after 21 days; type: functional, organism-based
Method in brief: (§3)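 Female BALB/c nude mice (18-20 g, 5-6 weeks) bearing SW620/AD300 xenografts; grouping once tumours reached 100 mm3: saline vehicle […] ip, paclitaxel 5 mg/kg every 3 days ip, test agent 20 mg/kg/day orally, or the combination. Body weight and tumour volume recorded every 2 days over 21 days; tumours excised and weighed at end.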

[5] = tested on: SW620/AD300; experiment: Effect on ABCB1 expression in human SW620/AD300 cells up to 4 uM after 48 hrs by Western blot analysis; type: functional, cell-based
Method in brief: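 SW620/AD300 cells exposed to compound at 0, 1, 2 or 4 µM for 48 h, lysed, ultracentrifuged, protein quantified by BCA; equal protein run on SDS-PAGE, wet-transferred to nitrocellulose, primary antibody overnight at 4℃, secondary 2 h at room temperature, enhanced chemiluminescence detection; GAPDH as loading control.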

[6] = target: T1, ATP-dependent translocase ABCB1; experiment: Binding affinity to ABCB1 in human SW620/AD300 cells assessed as thermal stabilization preincubated for 30 mins followed by incubation at 40 to 61 degC for 3 mins by CETSA; type: cell-based; settings: 0.05 h
Method in brief: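 SW620/AD300 cells lysed by three liquid-nitrogen freeze-thaw cycles; ultracentrifuged supernatant split into compound-treated and solvent-control portions, incubated 30 min at 37℃, aliquoted and heated 3 min at 40, 43, 46, 49, 52, 55, 58 or 61℃; remaining ABCB1 or ABCC1 detected by western blotting.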

[7] = target: T1, ATP-dependent translocase ABCB1; experiment: Inhibition of ABCB1 in human SW620/AD300 cells assessed as potentiation of paclitaxel-induced cytotoxicity after 72 hrs by MTT assay; type: cell-based; method in brief: as §1
[8] = tested on: SW620/AD300; experiment: Antitumor activity against ABCB1 overexpressing human SW620/AD300 cells xenografted in BALB/c nude mouse assessed as reduction in tumor volume at 20 mg/kg/day, po measured after 21 days; type: functional, organism-based; method in brief: as §3
[9] = target: T1, ATP-dependent translocase ABCB1; experiment: Inhibition of ABCB1 in human SW620/AD300 cells assessed as intracellular accumulation of [3H]-paclitaxel up to 4 uM preincubated for 4 hrs followed by [3H]-paclitaxel addition measured after 2 hrs by liquid scintillation counting method; type: cell-based
Method in brief: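 Cells pre-exposed with or without compound at various concentrations 4 h at 37°C, then 0.1 µM [3H]-paclitaxel added for 2 h in continued presence of treatment; washed three times in cold PBS, lysed, radioactivity counted by liquid scintillation. Mean ± SD of three independent assays.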

[10] = tested on: SW620/AD300; experiment: Effect on subcellular localization of ABCB1 in human SW620/AD300 cells at 2 uM after 48 hrs by Hoechst 33258 staining-based immunofluorescence assay; type: functional, cell-based
Method in brief: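 About 1×10^4 cells on coverslips incubated with compound 48 h, fixed in 4% paraformaldehyde ≥20 min, blocked 2 h in PBS with 5% BSA, anti-ABCB1 primary overnight at 4℃, Alexa Fluor 488 anti-goat secondary 2 h, nuclei stained with Hoechst 33258 20 min; imaged by laser scanning confocal microscopy.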

[11] = target: T1, ATP-dependent translocase ABCB1; experiment: Inhibition of ABCB1 in human SW620/AD300 cells assessed as intracellular accumulation of paclitaxel up to 4 uM treated at 2 hrs post paclitaxel treatment for 30 mins in paclitaxel free medium by HPLC analysis; type: cell-based; settings: 0.5 h
Method in brief: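 Equal numbers of SW620/AD300 cells loaded with 6 µg/mL paclitaxel 2 h, then held in paclitaxel-free medium with or without compound 30 min at 37℃; cells harvested, disrupted by ultrasound, extracted with ethyl acetate and paclitaxel quantified by HPLC.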

[12] = target: T1, ATP-dependent translocase ABCB1; experiment: Inhibition of ABCB1 (unknown origin) expressed in HEK293 cells assessed as potentiation of vincristine-induced cytotoxicity by measuring fold reduction in vincristine IC50 at 1 uM preincubated for 4 hrs followed by vincristine addition measured after 72 hrs by MTT assay; type: cell-based
[13] = Cytotoxicity against human SW620/AD300 cells assessed as survival at 2 uM after 72 hrs by MTT assay relative to control; type: cell-based; settings: read-out: Survival
[14] = target: Multidrug resistance-associated protein 1 (Homo sapiens, UniProt P33527); experiment: Inhibition of ABCC1 in human KB-CV60 cells assessed as potentiation of vincristine-induced cytotoxicity by measuring fold reduction in vincristine IC50 at 1 uM preincubated for 4 hrs followed by vincristine addition measured after 72 hrs by MTT assay; type: cell-based
Method in brief: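 KB-CV60 and HEK293/ABCC1 cells (transfected line kept in 2 mg/mL G418) given graded vincristine with or without modulator for 72 h; MK571 25 µM reference; viability by MTT read at 490 nm. IC50 from three independent repeats, mean ± SD; reversal fold = vincristine IC50 ratio without/with modulator.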

[15] = target: Cytochrome P450 3A4 (Homo sapiens, UniProt P08684); experiment: Inhibition of recombinant human CYP3A4 in presence of NADPH generating system by fluorescence assay; type: ADME
[16] = target: T1, ATP-dependent translocase ABCB1; experiment: Stimulation of human ABCB1 ATPase activity expressed in high-five insect cell membrane vesicles assessed as compound concentration required for 50% stimulation by colorimetric analysis; settings: read-out: Activity
Method in brief: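 Vanadate-sensitive ABCB1 ATPase activity in High Five insect cell membrane vesicles, measured with a commercial ATPase kit under a modified protocol; compound tested across 0-40 µM; maximal fold stimulation and concentration giving 50% stimulation derived.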

[17] = target: T1, ATP-dependent translocase ABCB1; experiment: Inhibition of ABCB1 in human SW620/AD300 cells assessed as reduction in [3H]-paclitaxel efflux preincubated for 4 hrs followed by [3H]-paclitaxel addition for 2 hrs measured after 120 mins by liquid scintillation counting method; type: cell-based; method in brief: as §2

T1 sequence (P08183 whole entry): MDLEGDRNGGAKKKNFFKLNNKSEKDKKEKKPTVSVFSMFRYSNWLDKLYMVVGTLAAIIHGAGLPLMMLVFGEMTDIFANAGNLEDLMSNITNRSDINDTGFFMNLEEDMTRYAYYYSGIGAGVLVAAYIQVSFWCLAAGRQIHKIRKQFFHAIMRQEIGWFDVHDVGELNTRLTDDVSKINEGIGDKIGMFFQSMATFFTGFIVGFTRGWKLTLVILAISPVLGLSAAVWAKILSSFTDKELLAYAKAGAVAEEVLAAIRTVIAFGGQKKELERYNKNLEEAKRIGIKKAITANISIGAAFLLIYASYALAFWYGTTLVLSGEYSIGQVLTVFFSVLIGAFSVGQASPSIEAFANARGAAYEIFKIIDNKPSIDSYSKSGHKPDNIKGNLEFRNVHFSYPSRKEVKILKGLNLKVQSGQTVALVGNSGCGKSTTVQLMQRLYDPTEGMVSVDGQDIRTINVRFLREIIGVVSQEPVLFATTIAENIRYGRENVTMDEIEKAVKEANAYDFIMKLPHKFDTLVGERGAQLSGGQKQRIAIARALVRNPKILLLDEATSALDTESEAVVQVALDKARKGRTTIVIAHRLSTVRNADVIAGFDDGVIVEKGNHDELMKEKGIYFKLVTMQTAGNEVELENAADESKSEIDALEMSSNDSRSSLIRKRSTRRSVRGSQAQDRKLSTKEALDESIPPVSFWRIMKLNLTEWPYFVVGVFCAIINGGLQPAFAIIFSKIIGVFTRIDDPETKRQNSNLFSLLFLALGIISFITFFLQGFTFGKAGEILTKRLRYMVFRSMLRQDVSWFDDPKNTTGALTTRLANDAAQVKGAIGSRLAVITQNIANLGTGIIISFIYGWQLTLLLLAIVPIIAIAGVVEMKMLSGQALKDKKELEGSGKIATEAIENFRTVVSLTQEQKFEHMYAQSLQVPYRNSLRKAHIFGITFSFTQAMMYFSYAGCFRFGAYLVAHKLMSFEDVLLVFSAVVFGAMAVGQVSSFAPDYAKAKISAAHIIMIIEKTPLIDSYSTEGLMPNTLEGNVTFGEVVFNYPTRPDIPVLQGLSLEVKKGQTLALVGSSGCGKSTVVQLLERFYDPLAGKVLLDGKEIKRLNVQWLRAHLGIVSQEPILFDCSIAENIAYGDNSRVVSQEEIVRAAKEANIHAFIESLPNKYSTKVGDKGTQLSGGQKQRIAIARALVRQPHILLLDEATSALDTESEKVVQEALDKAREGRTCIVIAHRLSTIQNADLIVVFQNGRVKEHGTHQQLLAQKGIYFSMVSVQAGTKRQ
Sequence of Cytochrome P450 3A4 (P08684 whole entry): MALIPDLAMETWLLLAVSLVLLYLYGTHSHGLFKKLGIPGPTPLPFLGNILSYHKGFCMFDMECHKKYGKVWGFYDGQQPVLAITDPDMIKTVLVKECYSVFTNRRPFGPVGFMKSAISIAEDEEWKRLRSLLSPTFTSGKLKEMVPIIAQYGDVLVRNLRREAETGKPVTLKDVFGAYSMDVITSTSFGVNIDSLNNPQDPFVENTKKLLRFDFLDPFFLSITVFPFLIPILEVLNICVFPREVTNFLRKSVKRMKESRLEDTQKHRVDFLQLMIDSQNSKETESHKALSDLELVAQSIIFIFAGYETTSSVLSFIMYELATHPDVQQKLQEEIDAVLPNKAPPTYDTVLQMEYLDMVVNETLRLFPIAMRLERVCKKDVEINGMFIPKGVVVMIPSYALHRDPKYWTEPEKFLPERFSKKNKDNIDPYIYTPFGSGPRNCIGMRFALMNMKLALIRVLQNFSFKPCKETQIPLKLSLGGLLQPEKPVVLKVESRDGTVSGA
Sequence of Multidrug resistance-associated protein 1 (P33527 whole entry): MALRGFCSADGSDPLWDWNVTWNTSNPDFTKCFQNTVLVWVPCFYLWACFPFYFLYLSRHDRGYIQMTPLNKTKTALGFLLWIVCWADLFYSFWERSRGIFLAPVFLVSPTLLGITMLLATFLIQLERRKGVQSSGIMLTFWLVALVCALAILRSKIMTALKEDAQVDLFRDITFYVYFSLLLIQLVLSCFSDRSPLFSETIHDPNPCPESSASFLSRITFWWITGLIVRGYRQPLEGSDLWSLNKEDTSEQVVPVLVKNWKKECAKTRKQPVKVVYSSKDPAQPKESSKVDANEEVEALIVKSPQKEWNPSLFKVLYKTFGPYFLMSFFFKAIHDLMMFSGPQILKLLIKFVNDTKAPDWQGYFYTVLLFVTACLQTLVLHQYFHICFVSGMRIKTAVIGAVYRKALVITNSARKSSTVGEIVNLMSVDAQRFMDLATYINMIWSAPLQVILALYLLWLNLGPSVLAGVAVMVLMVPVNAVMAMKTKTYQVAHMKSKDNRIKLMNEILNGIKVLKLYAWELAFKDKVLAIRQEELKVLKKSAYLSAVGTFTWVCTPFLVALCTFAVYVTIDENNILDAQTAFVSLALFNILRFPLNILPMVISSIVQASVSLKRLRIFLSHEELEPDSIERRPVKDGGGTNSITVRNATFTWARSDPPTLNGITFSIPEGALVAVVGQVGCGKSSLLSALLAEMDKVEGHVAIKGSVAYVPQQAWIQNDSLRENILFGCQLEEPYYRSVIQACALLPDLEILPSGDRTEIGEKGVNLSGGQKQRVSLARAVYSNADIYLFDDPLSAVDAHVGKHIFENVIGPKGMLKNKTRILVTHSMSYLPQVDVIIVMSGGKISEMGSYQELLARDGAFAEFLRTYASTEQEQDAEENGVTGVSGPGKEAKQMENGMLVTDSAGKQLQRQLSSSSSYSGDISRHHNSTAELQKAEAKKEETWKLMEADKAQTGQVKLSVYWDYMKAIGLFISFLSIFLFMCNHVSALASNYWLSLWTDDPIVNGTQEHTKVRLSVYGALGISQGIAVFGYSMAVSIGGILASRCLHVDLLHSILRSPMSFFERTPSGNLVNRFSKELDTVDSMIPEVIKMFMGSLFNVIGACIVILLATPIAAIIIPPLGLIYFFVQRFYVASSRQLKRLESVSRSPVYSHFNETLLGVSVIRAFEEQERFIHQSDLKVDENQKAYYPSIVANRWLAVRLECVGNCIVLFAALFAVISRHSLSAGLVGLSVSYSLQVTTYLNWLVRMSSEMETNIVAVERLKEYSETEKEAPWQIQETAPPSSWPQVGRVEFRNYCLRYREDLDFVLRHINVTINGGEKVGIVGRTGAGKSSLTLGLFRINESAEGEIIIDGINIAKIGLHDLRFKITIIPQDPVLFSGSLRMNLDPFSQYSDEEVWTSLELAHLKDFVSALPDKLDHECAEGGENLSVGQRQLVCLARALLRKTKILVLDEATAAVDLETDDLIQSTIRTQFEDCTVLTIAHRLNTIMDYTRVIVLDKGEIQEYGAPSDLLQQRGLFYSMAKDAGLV

For COc1cc(-c2nc(SCC(=O)NC(=O)Nc3ccccn3)nc(Nc3cccc(Cl)c3)c2C#N)cc(OC)c1OC, the “fold change (FC)” value [1] was 135.03, the inhibition [2] was “inactive” and the inhibition [3] was “inactive”. The Activity [4] was “Active”, the Activity [5] was “inactive” and the Activity [6] was “Active”. For the same molecule, the “inhibition (INH)” value [7] was “Dose-dependent effect”, the Activity [8] was “inactive” and the “inhibition (INH)” value [9] was “Active”. The Activity [10] was “inactive”, the “inhibition (INH)” value [11] was “Active” and the “fold change (FC)” value [12] was 9.75. For the same molecule, the viability at 72 h, 2 µM [13] was greater than 90%, the “fold change (FC)” value [14] was 1.13 and the IC50 [15] was 17.2 µM. For the same molecule, the EC50 [16] was 0.97 µM and the “inhibition (INH)” value [17] was “Dose-dependent effect”.
